HSF-1 act = HSF-1 activators, primary screen, NIH3T3-HGL cells, MG132 stress, luminescence, single point. activation, % at 9 µM. NIH3T3-HGL HSF-1 luciferase reporter, 8 h; 100% = twice DMSO control signal. 300,000 tested, 1.7% active;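 active = mean replicate activation of at least 50% with a set share of replicates each reaching 50%; inconclusive = only one of those two conditions met; inactive = mean below 50% and too few replicates reaching it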;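 also: 0% = median of the neutral control wells and 100% = twice that signal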
HCV core dimer = inhibitors of HCV core protein dimerization, primary screen, biochemical, TR-FRET, high-throughput | inhibition, % at 5 µM | 300,000 tested, 0.33% active | TR-FRET GST/Flag-core106 dimerization, 1536-well | AID 1899, 2009;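 active = inhibition above the mean of all tested compounds plus 3 SD, set per screening campaign, cut at about 45% in these data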
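Assay system – GST-tagged and Flag-tagged HCV core protein residues 1-106 · Quantity – core106 proteins, GST 13.5 nM and Flag 17 nM · Benchmarks – unlabelled core106 and no-GST-core106 wells · Read-out basis – percent inhibition of core106 dimerization signal · Detection – time-resolved FRET, ex 340 nm, em 617 and 671 nm · Schedule – 4 h at 22.5 °C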
PHOSPHO1 block = PubChem AID 1565. recombinant PHOSPHO1, absorbance phosphatase assay. inhibition, % at 13.3 µM. 290,000 tested, 1.1% active; in the data active = inhibition above about 60%
HSF1 inh = HSF1 inhibitors in luciferase reporter cells, primary screen, cell-based, NIH3T3, luminescence; NIH3T3-HGL HSE-luciferase, MG132-induced, luminescence 8 h; active compounds read low; activity change, negative = inhibition, % at 7.5 µM (by protocol); 300,000 tested, 0.77% active; AID 2098, 2009;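 active = more than half of replicate wells show activity change below -50%, luminescence cut by over half; inconclusive = some wells, but at most half, below -50%; inactive = no replicate well below -50%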;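 also: luciferase reports HSF-1 transcriptional activity via heat shock element; 0% = median of DMSO wells and -100% = zero luminescence signal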
ALR inh = inhibitors of human ALR sulfhydryl oxidase, primary screen, biochemical, H2O2 detection, HRP-luminol luminescence, single point; FAD-linked sulfhydryl oxidase ALR (Homo sapiens), P55789; inhibition, % (test concentration not listed); 290,000 tested, 3.8% active; purified ALR, DTT oxidation; AID 485317, 2010;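 active = mean replicate inhibition above about 79%, with every replicate also reaching it, limit read from the data; inconclusive = only one of the two criteria met; inactive = mean below limit and not every replicate reaching it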
Target sequence (P55789 whole entry, looked up): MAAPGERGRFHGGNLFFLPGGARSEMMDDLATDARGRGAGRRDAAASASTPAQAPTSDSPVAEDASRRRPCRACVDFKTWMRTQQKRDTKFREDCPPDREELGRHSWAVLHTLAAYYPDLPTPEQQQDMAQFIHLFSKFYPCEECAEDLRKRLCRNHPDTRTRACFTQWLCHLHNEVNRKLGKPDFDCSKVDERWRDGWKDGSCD
AI-2 QS mod = Vibrio harveyi AI-2 quorum sensing modulators, primary screen, JMH597 strain, luminescence/OD600 ratio | Vibrio harveyi JMH597 AI-2 luminescence/OD600 ratio, 9 h; active compounds read low; strain lacks LuxN and CqsS sensors; 0 = neutral-control median | activity change, % at 7.5 µM | 300,000 tested, 0.4% active | AID 2094, 2009; in the data active = activity change below about -75%, passing the limit was not always enough; inconclusive = no clear call, values can overlap the other calls;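 also: luminescence divided by OD600 gain over 9 h not by final OD600 alone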
* hit, by the source's call; ? = inconclusive; . = no result shown. In the library only some 6.8% were active in any assay of this set; here they are far more common.

SMILES	HSF-1 act	HCV core dimer	PHOSPHO1 block	HSF1 inh	ALR inh	AI-2 QS mod
COC(=O)C(NC(=O)CCc1nnc2ccc(N3CCCCC3)nn12)C(C)C (configuration not stated)	-1	2	50	-10	-2	17
COc1ccc(NC(=O)c2cc(-c3cc(C)c(C)cc3O)n[nH]2)c(OC)c1	6	7	42	11	.	1
Cc1ccc(C(=O)N/N=C(/CC(=O)c2cccs2)C(F)(F)F)cc1	0	-6	-15	0	62	9
COc1ccc(/C=N/Nc2cc(C)nc3ccc(OC)cc23)c(OC)c1	16	-8	19	-6	86*	15
CCOC(=O)c1cc(S(=O)(=O)NC2CCC(C)CC2)cn1C (configuration not stated)	-8	-2	64*	-5	-7	22
COc1ccc(C(C[N+](=O)[O-])c2c(-c3ccccc3)cc3ccccn23)cc1OC (configuration not stated)	28	15	-7	24	9	21
COc1ccc(C(=O)NC(=S)NNC(=O)Cc2cccs2)cc1	9	-2	100*	0	99*	66
O=C(C1CCC(=O)N1Cc1ccccc1Cl)N1CCN(c2ccc(F)cc2)CC1 (configuration not stated)	-4	6	8	-5	97*	9
Cc1occc1-c1nnc(SCC(=O)Nc2ccccc2)n1CCc1ccccc1	15	-1	-7	3	4	37
CCn1cc(C(=O)NCCCN(CC(C)C)CC(C)C)c(=O)c2cc(S(=O)(=O)N(C)C3CCCCC3)ccc21	9	7	22	2	1	7
CCOC(=O)NC(=O)COC(=O)CCCSc1nc2ccccc2s1	-15	-1	2	-10	93*	39
CSc1ccc(CN(C)C(=O)COc2ccc(C(=O)c3ccccc3)cc2)cc1	-11	16	46	-5	1	21
Cc1cc(Br)ccc1NC(=S)N1CCOCC1	-7	-3	3	-3	0	6
Cn1cnnc1SCC(=O)N1N=C2/C(=C/c3ccco3)CCCC2C1c1ccco1 (configuration not stated)	-13	-7	80*	-7	-2	27
CC1Cc2nc(SCC(=O)Nc3nccs3)n(C)c(=O)c2S1 (configuration not stated)	0	12	-45	-8	98*	1
CCOC(=O)c1c(-c2ccc(C)o2)csc1NC(=O)CSc1nncs1	95*	13	0	80	9	42
O=C(Nc1ccc(S(=O)(=O)Nc2ccccc2F)cc1)N1CCCCC1	-11	-5	3	-3	-1	19
CC(/C=C/c1ccco1)=N\NC(=O)COc1ccc(C)c(C)c1	78*	3	24	67	1	3
CCC(C)(C)n1nnnc1C(c1cc2cc(C)ccc2[nH]c1=O)N1CCCC1 (configuration not stated)	50	9	10	16	1	19
CN1C(=O)NC(c2ccccc2)(C(F)(F)F)S/C1=C(/C#N)c1nnc(N2CCOCC2)n1-c1ccccc1 (configuration not stated)	32	-1	-11	13	8	15
CCN(CC)S(=O)(=O)c1ccc2c(c1)N(CC(=O)N1CCCC1)C(=O)CO2	-3	-8	0	-4	-6	3
C=CCSC1=NN2CCS(=O)(=O)N=C2S1	-8	0	4	-7	-15	-7
Cc1cc(=O)n2[nH]c(=O)c(N=Nc3ccccc3)c2[nH]1	-74	-20	8	-64*	18	30
Cc1ccc(-c2nc(CS(=O)(=O)CC(=O)N3CCOCC3)c(C)o2)cc1	2	-2	26	3	-8	-5
Nc1nn(-c2cccc(F)n2)cc1-c1ccc(Cl)cc1	85*	.	28	32	.	-3
Cc1ccccc1Nc1nc(N)nc(COC(=O)c2ccccc2)n1	58*	-3	-8	44	2	15
CCOc1ccccc1NC(=O)CN1C(=O)COc2ccc(C)cc21	6	1	.	11	.	23

High-throughput results as filed in PubChem.
